This is an account of results in ChEMBL document CHEMBL1147105, “In vitro and in vivo activities of PD 0305970 and PD 0326448, new bacterial gyrase/topoisomerase inhibitors with potent antibacterial activities versus multidrug-resistant gram-positive and fastidious organism groups” (2007).

Values after ≈ are worked out from the molar mass of the structure shown. Active and inactive are the calls of the source.

In one assay the test system is Staphylococcus aureus. As to the kind of experiment: Antibacterial efficacy against methicillin-resistant Staphylococcus aureus SA1417 infected orally dosed CD1 mouse model. In kind it is functional. In outline: (§1)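 Sepsis model in female CD1 mice (6–8 weeks, 18–22 g). Lethal i.p. challenge (0.5 ml) at ≥100 median lethal doses. Streptococci were given in Todd-Hewitt broth; other organisms were given with 20% hog gastric mucin. A single oral gavage dose (0.5 ml, in 0.5% methylcellulose) was given at the time of challenge. The PD50 (mg/kg) was calculated by probit analysis.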

A further assay concerns Escherichia coli. Kind of assay: Antibacterial efficacy against Escherichia coli Vogel infected orally dosed CD1 mouse model. In kind it is functional. The procedure, abridged: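 Female CD1 mice, 6–8 weeks old (18–22 g), challenged intraperitoneally (0.5 ml) with ≥100 median lethal doses suspended in 20% hog gastric mucin. Single oral gavage dose at the time of challenge, in 0.5% methylcellulose. Untreated controls of 10 mice per group. PD50 (mg/kg), the dose protecting 50% of mice from lethal infection, calculated by probit analysis.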

Assay [1] relates to Streptococcus pneumoniae. As to the kind of experiment: Antibacterial activity against quinolone-resistant Streptococcus pneumoniae SP4333 infected twice daily orally dosed CD1 mouse. In kind it is functional. To be noted: po; for ED50: read-out: PD50. In outline:
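Pneumonia model in CD1 mice (n = 8), anaesthetised with ketamine i.p. Intranasal instillation of 50 μl of broth culture (10^8–10^9 CFU/ml, OD600 0.70), confirmed by plate counts. Oral therapy began 24 h post-challenge. Dosing was either once daily for 1 day or twice daily for 3 days. The result was given as the PD50 (mg/kg).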

The subject of assay [2] is Streptococcus pneumoniae. As to the kind of experiment: Antibacterial activity against Streptococcus pneumoniae 1-970-1 with gyrB Asp435Glu mutation. In kind it is functional.
Assay [3] has as its system Streptococcus pneumoniae. Kind of assay: Antibacterial activity against Streptococcus pneumoniae 1-970-2 with gyrB Asp435Glu, Glu475Ala and parE Pro475Ser mutation. In kind it is functional.
In assay [4] the test system is Streptococcus pneumoniae. Kind of assay: Antibacterial activity against Streptococcus pneumoniae 7785. In kind it is functional.
In assay [5] the test system is Streptococcus pyogenes. As to the kind of experiment: Bactericidal activity against Streptococcus pyogenes C203 at 0.008 ug/ml by time-kill study. In kind it is functional, organism-based. In outline:
(§2)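 Time-kill in 10 ml of cation-adjusted Mueller-Hinton broth with 3% lysed horse blood, without agitation. Multiples of MIC tested. Samples taken at 0, 2, 4, 6 and 24 h and plated on tryptic soy agar with 5% sheep blood after ≥250-fold dilution, detection limit 10 CFU/ml. Counts read after 24 h at 35°C. Bactericidal defined as a ≥3 log10 drop from the starting inoculum within 24 h.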

The test system of assay [6] is Streptococcus pneumoniae. Kind of assay: Bactericidal activity against Streptococcus pneumoniae SV1 at 2 ug/ml by time-kill study. In kind it is functional, organism-based. The procedure, abridged: as §2
Assay [7] concerns Streptococcus pneumoniae. As to the kind of experiment: Bactericidal activity against Streptococcus pneumoniae SV1 at 0.008 ug/ml by time-kill study. In kind it is functional, organism-based. The procedure, abridged:
as §2

In assay [8] the test system is Streptococcus pyogenes. Kind of assay: Bactericidal activity against Streptococcus pyogenes C203 at 2 ug/ml by time-kill study. In kind it is functional, organism-based. The procedure, abridged:
as §2

Assay [9] deals with Streptococcus pyogenes. As to the kind of experiment: Antibacterial efficacy against Streptococcus pyogenes C203 infected orally dosed CD1 mouse model. In kind it is functional. To be noted: C203, po; for ED50: read-out: PD50. In outline:
as §1

For orientation: MIC means the lowest concentration found to suppress growth. Turning to `Cc1c(N2CC[C@@H]([C@H](C)N)C2)c(F)cc2c(=O)n(N)c(=O)n(C3CC3)c12`, the MIC amounted to 0.25 µg/mL (≈ 0.692 µM) in the assay on Staphylococcus aureus; 1 µg/mL (≈ 2.77 µM) against Escherichia coli; 0.03 µg/mL (≈ 0.083 µM) against Streptococcus pneumoniae [1]; 0.06 µg/mL (≈ 0.166 µM) against Streptococcus pneumoniae [2]; 0.125 µg/mL (≈ 0.346 µM) in the assay with Streptococcus pneumoniae [3]; 0.03 µg/mL (≈ 0.083 µM) with Streptococcus pneumoniae [4]. The MIC against Streptococcus pyogenes [9] was determined as 0.015 µg/mL (≈ 0.0415 µM). Besides, the ED50 amounted to 2.5 mg/kg in the assay on Staphylococcus aureus (read-out: PD50), 82 mg/kg in the assay with Escherichia coli (read-out: PD50), 4.1 mg/kg in the assay with Streptococcus pneumoniae [1] and 0.7 mg/kg in the assay on Streptococcus pyogenes [9]. Besides, the outcome with Streptococcus pyogenes [5], in the assay with Streptococcus pneumoniae [6], in the assay on Streptococcus pneumoniae [7] and in the assay on Streptococcus pyogenes [8] was Active.
In the case of `C[C@H]1COc2c(N3CCN(C)CC3)c(F)cc3c(=O)c(C(=O)O)cn1c23.C[C@H]1COc2c(N3CCN(C)CC3)c(F)cc3c(=O)c(C(=O)O)cn1c23.O` [LEVOFLOXACIN], the minimum inhibitory concentration (MIC) was 0.25 µg/mL against Staphylococcus aureus and 0.5 µg/mL in the assay on Streptococcus pyogenes [9]. Also, the values for the ED50 in the assay with Streptococcus pneumoniae [1] and in the assay on Streptococcus pyogenes [9] were over 200 mg/kg and 17.7 mg/kg, respectively.
